In publication PMC7397943 (Journal of Ethnopharmacology, 2020):

Assays:
[1] = system: recombinant HIV–1 (NL4.3–Ren); type: cell-based; conditions: Human immunodeficiency virus 1, MT2, 48 h, read-out: IC50 μM HIV (CI95%; R2), isolated compounds, MT–2 cells, wild type HIV NL4.3–Ren
Method in brief: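 MT-2 cells (RPMI-1640, 10% FBS, 2 mM L-glutamine, penicillin/streptomycin; 37 °C, 5% CO2) were infected with NL4.3-Ren supernatant (100.000 RLUs or 20 ng p24 per well) alongside serial dilutions of test compound (10 mM DMSO stock). Enfuvirtide served as control. After 48 h, lysates were read for Renilla-luciferase RLUs against vehicle-matched untreated cells (100%). IC50 came from non-linear regression.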

[2] = system: VSV pseudotyped HIV (VSV–HIV); experiment: microbe, parasite or virus in culture; type: cell-based, HIV–1; conditions: for IC50: Vesicular stomatitis virus, MT2, 48 h, read-out: IC50 μM VSV–HIV (CI95%; R2); for Effect on viral entry: comparison of HIV IC50 and VSV–HIV IC50 in MT–2 cells
[3] = Cell viability in mock–infected MT–2 cells; type: cell-based; conditions: human, mock-infected MT-2 cells
Method in brief: (§1)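 Test compound (from 10 mg/mL or 10 mM DMSO stocks) was added at graded concentrations to mock-infected MT-2 cells, run in parallel with the 48 h antiviral assay. Cells were grown in RPMI-1640 with 10% FBS, 2 mM L-glutamine and penicillin/streptomycin at 37 °C, 5% CO2. Viability was read by CellTiter Glo as % of the DMSO-matched control. CC50 came from non-linear regression.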

[4] = system: HIV transcription (pNL4.3–Luc); experiment: HIV transcription assay: MT–2 cells transfected with pNL4.3–Luc; type: cell-based, HIV–1
Method in brief: (§2)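 MT-2 cells were electroporated at 260 V in serum-free RPMI with a luciferase reporter: pNL4.3-Luc (whole HIV-1 genome), 3-enh-κB-ConA-luc (three κB copies), or Sp1-Luc (two Sp1 sites). Cells were seeded in complete RPMI with serial dilutions or one selected concentration of test compound at 37 °C for 48 h. PMA 100 nM was the reference. RLUs were expressed as % of DMSO control, with Bonferroni-corrected one-way ANOVA.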

NF–κB = NF–κB activity: MT–2 cells transfected with NF–κB–Luc plasmid; type: cell-based
Method in brief: as §2

Sp1 = Sp1 activity: MT–2 cells transfected with Sp1–Luc plasmid; type: cell-based; conditions: 48 h
Method in brief: as §2

THP–1 cells = experiment: Glutathione determination; type: cell-based; conditions: maximum redox index reached, maximum 1 (all glutathione reduced)
Method in brief: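 THP-1 cells were treated with serial dilutions of test compound, with resveratrol as reference. Cells were lysed in 0.1 M sodium phosphate/0.005 M EDTA, pH 8, plus 60% HClO4 (10 μL/mL), then spun at 6000g for 10 min at 4 °C. GSH and GSSG were measured by OPT fluorescence (ex 350/em 420 nm) against a GSH standard curve. Redox index = GSH/(GSH+GSSG), maximum 1. EC50 and Emax came from non-linear dose-response fits.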

MT–2 cells = experiment: Cell viability in mock–infected MT–2 cells; type: cell-based; conditions: MT–2 cells
Method in brief: as §1

[5] = fixed concentration 20 μM, pNL4.3–Luc, 48 h
[6] = fixed concentration 20 μM, NF–κB–Luc, 48 h

SMILES	IC50 [1] [µM]	IC50 [2] [µM]	Effect on viral entry [2]	CC50 at 48 h [3] [µM]	Effect on HIV transcription [4, 5]	Effect on NF–κB activity (NF–κB; [6])	Effect on Sp1 activity (Sp1; fixed concentration 20 μM)	Emax (CI95%) (THP–1 cells)	Toxicity at 100 μM (MT–2 cells; 100 μM)	Effect on HIV transcription ([4]; one selected active concentration (not given), compared with damsin)	Effect on NF–κB activity (NF–κB; one selected active concentration (not given))	Concentrations toxic to MT–2 cells (MT–2 cells)	Effect on HIV transcription ([4]; 4 μM, pNL4.3–Luc, 48 h, vs untreated control)	Effect on NF–κB activity (NF–κB; 4 μM, NF–κB–Luc, 48 h, vs untreated control)	Effect on Sp1 activity (Sp1; 4 μM, vs untreated control)
COc1c(OC)c(O)c2c(=O)cc(-c3ccc(O)cc3)oc2c1OC [Xanthomicrol, xanthomicrol]	17.4	34.4	HIV–1 entry is impaired	> 100	active as HIV transcriptional inhibitor	weak inhibition of NF–κB	no effect on Sp1	0.93 (0.81–1.04)	–	–	–	–	–	–	–
COc1ccc(-c2cc(=O)c3cc(OC)ccc3o2)c(OC)c1 [Trimethoxyflavone, 6,2′,4′–trimethoxyflavone]	28.4	35.6	ruling out an effect on viral entry	> 100	almost complete inhibition	almost complete inhibition	almost complete inhibition	0.74 (0.47–1.00)	–	–	–	–	–	–	–
C[C@]12CCC(=O)C=C1C=C[C@@H]1[C@@H]2CC[C@@]2(C)[C@H]1CC[C@@]21CCC(=O)O1 [Canrenone, canrenone]	18.9	14.2	viral entry is not their target	~100	–	–	–	–	slight toxicity	slightly less active	more powerful activity as a NF–κB inhibitor than as a Sp1 inhibitor	–	–	–	–
C=C1C(=O)O[C@@H]2[C@H]1CC[C@H](C)[C@@H]1CCC(=O)[C@@]21C [Damsin, damsin]	0.84	0.83	viral entry is not their target	20 to 100	–	–	–	–	–	–	–	higher than 20 μM	completely inhibits	completely inhibits	completely inhibits
Oc1ccc(/C=C/c2cc(O)cc(O)c2)cc1 [Resveratrol, resveratrol, reference compound]	–	–	–	–	–	–	–	0.94 (0.92–0.96)	–	–	–	–	–	–	–
